Calls of active or inactive are those of the source. No cut-off for these calls is given here.
Columns and labels:
[1] = tested on: Candida albicans; assay: Antifungal activity against Candida albicans BMSY 212 by agar diffusion assay; format: functional
Summary of the method: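 Agar-well diffusion: Candida albicans at 10^6 CFU/ml was seeded in melted nutrient agar and poured into plates. Compound was loaded as 50 µl of a 0.2 mM solution into 9 mm holes. Plates were incubated at 30 °C and the inhibition zones recorded.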

[2] = tested on: Enterococcus faecalis; assay: Antibacterial activity against VRE Enterococcus faecalis 1528 by agar diffusion assay; format: functional
Summary of the method: (§1)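 Test bacteria at 10^6 CFU/ml were suspended in melted nutrient agar and poured into Petri dishes. 9 mm wells were cut and each filled with 50 µl of a 0.2 mM compound solution. Inhibition zones were read after 18 h at 37 °C. Growth of colonies inside the zone was flagged.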

[3] = tested on: Pseudomonas aeruginosa; assay: Antibacterial activity against PSE1 beta-lactamase Pseudomonas aeruginosa IV-3-13 by agar diffusion assay; format: functional; summary of the method: as §1
[4] = tested on: Mycobacterium; assay: Antibacterial activity against wild type Mycobacterium vaccae IMET10670 by agar diffusion assay; format: functional, Mycolicibacterium vaccae; summary of the method: as §1
[5] = tested on: Staphylococcus aureus; assay: Antibacterial activity against wild type Staphylococcus aureus SG 511 by agar diffusion assay; format: functional; summary of the method: as §1
[6] = tested on: Escherichia coli; assay: Antibacterial activity against Escherichia coli X580 by agar diffusion assay; format: functional; summary of the method: as §1
[7] = tested on: Staphylococcus aureus; assay: Antibacterial activity against MRSA Staphylococcus aureus 134/93 by agar diffusion assay; format: functional; summary of the method: as §1
[8] = tested on: Escherichia coli; assay: Antibacterial activity against Escherichia coli ATCC 33475 by agar diffusion assay; format: functional; summary of the method: as §1
[9] = tested on: Escherichia coli; assay: Antibacterial activity against TEM1 beta-lactamase Escherichia coli IV-3-2 by agar diffusion assay; format: functional; summary of the method: as §1
[10] = tested on: Klebsiella pneumoniae; assay: Antibacterial activity against Klebsiella pneumoniae ATCC 8308 by agar diffusion assay; format: functional; summary of the method: as §1
[11] = tested on: Enterobacter cloacae; assay: Antibacterial activity against ampC beta-lactamase Enterobacter cloacae P99 by agar diffusion assay; format: functional
[12] = tested on: Escherichia coli; assay: Antibacterial activity against wild type Escherichia coli DC0 by agar diffusion assay; format: functional; summary of the method: as §1
[13] = tested on: Salmonella enterica; assay: Antibacterial activity against Salmonella enterica ATCC 13311 by agar diffusion assay; format: functional; summary of the method: as §1
[14] = tested on: Beta-lactamase (Bacillus cereus); assay: Inhibition of Bacillus cereus penicillinase

inhibition [14]	SMILES	inhibition zone (IZ) [1] [mm]	inhibition zone (IZ) [2] [mm]	inhibition zone (IZ) [3] [mm]	inhibition zone (IZ) [4] [mm]	inhibition zone (IZ) [5] [mm]	inhibition zone (IZ) [6] [mm]	inhibition zone (IZ) [7] [mm]	inhibition zone (IZ) [8] [mm]	inhibition zone (IZ) [9] [mm]	inhibition zone (IZ) [10] [mm]	inhibition zone (IZ) [11] [mm]	inhibition zone (IZ) [12] [mm]	inhibition zone (IZ) [13] [mm]
–	O=C(Cc1ccccc1)NCC(=O)N1O[C@H](C(=O)O)C[C@@H]1C(=O)O	0	0	0	0	0	26	0	0	0	0	0	0	0
–	C[C@@H](NC(=O)Cc1ccccc1)C(=O)N1O[C@H](C(=O)O)C[C@@H]1C(=O)O	–	–	–	–	–	25	–	0	–	0	–	–	0
inactive	C[C@H](NC(=O)Cc1ccccc1)C(=O)N1O[C@H](C(=O)O)C[C@@H]1C(=O)O	–	–	–	–	–	20	–	0	–	0	–	–	0
–	CO/N=C(\C(=O)N[C@@H]1C(=O)N2C(C(=O)O)=C(COC(C)=O)CS[C@H]12)c1csc(N)n1 [CEFOTAXIME]	–	22	–	0	26	–	0	–	28	–	0	21	–
–	O=C(O)c1cn(C2CC2)c2cc(N3CCNCC3)c(F)cc2c1=O [CIPROFLOXACIN]	–	24	35	38	29	–	0	–	27	–	–	–	–
–	N[C@@H](C(=O)N[C@@H]1C(=O)N2C(C(=O)O)=C(Cl)CC[C@H]12)c1ccccc1 [LORACARBEF ANHYDROUS]	–	0	0	0	28	–	0	–	23	–	0	24	–
–	CC1(C)S[C@@H]2[C@H](NC(=O)Cc3ccccc3)C(=O)N2[C@H]1C(=O)O [PENICILLIN G]	–	–	–	–	–	54	–	23	–	12	–	–	37
